Data published in ChEMBL document CHEMBL3352602, “One-pot synthesis and antiproliferative activity of novel 2,4-diaminopyrimidine derivatives bearing piperidine and piperazine moieties” (Eur J Med Chem, 2014).

Columns and labels:
[1] = test system: HepG2; assay: Cytotoxicity against human HepG2 cells after 48 hrs by MTT assay; format: functional, cell-based; conditions: HepG2, 48 h
Procedure, shortened: (§1)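 MTT assay on cells grown in DMEM with 10% FBS and split at 70-80% confluence by trypsinization. Seeded 1×10^4 cells/well, attached 24 h at 37 °C. Compounds came from 10 mM DMSO stocks diluted in medium to a concentration series, with 0.1% DMSO as negative control. Cells were exposed for 48 h at 37 °C, then given MTT for 4 h. Formazan was dissolved in DMSO and read at 570 nm. IC50 was fitted from % inhibition versus control, mean of three independent experiments.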

[2] = test system: A549; assay: Cytotoxicity against human A549 cells after 48 hrs by MTT assay; format: functional, cell-based; conditions: A549, 48 h; procedure, shortened: as §1
[3] = test system: MDA-MB-231; assay: Cytotoxicity against human MDA-MB-231 cells after 48 hrs by MTT assay; format: functional, cell-based; conditions: MDA-MB-231, 48 h; procedure, shortened: as §1
[4] = test system: MCF7; assay: Cytotoxicity against human MCF7 cells after 48 hrs by MTT assay; format: functional, cell-based; conditions: MCF7, 48 h; procedure, shortened: as §1
[5] = test system: MDA-MB-231; assay: Induction of cell cycle arrest in human MDA-MB-231 cells assessed as accumulation at subG1 phase at 20 uM after 48 hrs by propidium iodide staining based FACS analysis (reference value: 1.69%); format: functional
[6] = test system: MDA-MB-231; assay: Induction of cell cycle arrest in human MDA-MB-231 cells assessed as accumulation at subG1 phase at 40 uM after 48 hrs by propidium iodide staining based FACS analysis (reference value: 1.69%); format: functional
[7] = test system: MDA-MB-231; assay: Induction of cell cycle arrest in human MDA-MB-231 cells assessed as accumulation at subG1 phase at 80 uM after 48 hrs by propidium iodide staining based FACS analysis (reference value: 1.69%); format: functional
[8] = test system: MDA-MB-231; assay: Induction of cell cycle arrest in human MDA-MB-231 cells assessed as accumulation at G0/G1 phase at 20 uM after 48 hrs by propidium iodide staining based FACS analysis (reference value: 37.97%); format: functional
[9] = test system: MDA-MB-231; assay: Induction of cell cycle arrest in human MDA-MB-231 cells assessed as accumulation at G0/G1 phase at 40 uM after 48 hrs by propidium iodide staining based FACS analysis (reference value: 37.97%); format: functional
[10] = test system: MDA-MB-231; assay: Induction of cell cycle arrest in human MDA-MB-231 cells assessed as accumulation at G0/G1 phase at 80 uM after 48 hrs by propidium iodide staining based FACS analysis (reference value: 37.97%); format: functional
[11] = test system: MDA-MB-231; assay: Induction of cell cycle arrest in human MDA-MB-231 cells assessed as accumulation at S phase at 20 uM after 48 hrs by propidium iodide staining based FACS analysis (reference value: 42.22%); format: functional
[12] = test system: MDA-MB-231; assay: Induction of cell cycle arrest in human MDA-MB-231 cells assessed as accumulation at S phase at 40 uM after 48 hrs by propidium iodide staining based FACS analysis (reference value: 42.22%); format: functional
[13] = test system: MDA-MB-231; assay: Induction of cell cycle arrest in human MDA-MB-231 cells assessed as accumulation at S phase at 80 uM after 48 hrs by propidium iodide staining based FACS analysis (reference value: 42.22%); format: functional
[14] = test system: MDA-MB-231; assay: Induction of cell cycle arrest in human MDA-MB-231 cells assessed as accumulation at G2/M phase at 20 uM after 48 hrs by propidium iodide staining based FACS analysis (reference value: 18.12%); format: functional
[15] = test system: MDA-MB-231; assay: Induction of cell cycle arrest in human MDA-MB-231 cells assessed as accumulation at G2/M phase at 40 uM after 48 hrs by propidium iodide staining based FACS analysis (reference value: 18.12%); format: functional
[16] = test system: MDA-MB-231; assay: Induction of cell cycle arrest in human MDA-MB-231 cells assessed as accumulation at G2/M phase at 80 uM after 48 hrs by propidium iodide staining based FACS analysis (reference value: 18.12%); format: functional
[17] = test system: MDA-MB-231; assay: Induction of cell cycle arrest in human MDA-MB-231 cells assessed as accumulation at G2/M phase after 48 hrs by propidium iodide staining based FACS analysis (reference value: 18.12%); format: functional
[18] = test system: MDA-MB-231; assay: Cytotoxicity against human MDA-MB-231 cells after 48 hrs by MTT assay relative to fluorouracil; format: functional
[19] = test system: A549; assay: Cytotoxicity against human A549 cells after 48 hrs by MTT assay relative to fluorouracil; format: functional

Compound | IC50 [1] | IC50 [2] | IC50 [3] | IC50 [4] | also measured
COc1ccccc1CCNc1nccc(N2CCN(C)CC2)n1 | > 200 µM | > 200 µM | > 200 µM | > 200 µM | 
CS(=O)(=O)N1CCC(Nc2ncc(Cl)c(NCCc3ccccc3)n2)CC1 | 123 µM | > 200 µM | > 200 µM | > 200 µM | 
CS(=O)(=O)N1CCC(Nc2ncc(Cl)c(NCCc3ccc(Cl)cc3)n2)CC1 | > 200 µM | > 200 µM | > 200 µM | > 200 µM | 
O=c1[nH]cc(F)c(=O)[nH]1 [FLUOROURACIL] |  |  | 24.6 µM | 39.9 µM | 
CN1CCN(c2ccnc(Nc3ccc(Cl)cc3)n2)CC1 | > 200 µM | > 200 µM | > 200 µM | > 200 µM | 
CS(=O)(=O)N1CCC(Nc2ccnc(Nc3ccc(Cl)cc3)n2)CC1 | 92.6 µM | > 200 µM | 102 µM | > 200 µM | 
COc1ccc(CNc2nc(NC3CCN(S(C)(=O)=O)CC3)ncc2Cl)cc1 | > 200 µM | 60.9 µM | 34.1 µM | 64.8 µM | 
COc1ccc(CNc2ccnc(NC3CCN(S(C)(=O)=O)CC3)n2)cc1 | 51.7 µM | 51.6 µM | 33.7 µM | 57.2 µM | 
CS(=O)(=O)N1CCC(Nc2nccc(NCc3ccccc3)n2)CC1 | 149 µM | 42.5 µM | 60.8 µM | 98.5 µM | 
COc1ccc(CNc2ccnc(N3CCN(C)CC3)n2)cc1 | > 200 µM | > 200 µM | > 200 µM | > 200 µM | 
COc1ccc(CCNc2nc(NC3CCN(S(C)(=O)=O)CC3)ncc2Cl)cc1 | > 200 µM | > 200 µM | > 200 µM | > 200 µM | 
COc1ccc(Nc2nc(NC3CCN(S(C)(=O)=O)CC3)ncc2Cl)cc1 | > 200 µM | > 200 µM | > 200 µM | > 200 µM | 
COc1ccc(Nc2nccc(N3CCN(C)CC3)n2)cc1 | > 200 µM | > 200 µM | > 200 µM | > 200 µM | 
CS(=O)(=O)N1CCC(Nc2ncc(Cl)c(Nc3ccccc3)n2)CC1 | > 200 µM | > 200 µM | > 200 µM | > 200 µM | 
COc1cccc(Nc2nccc(NC3CCN(S(C)(=O)=O)CC3)n2)c1 | 67.9 µM | > 200 µM | 109 µM | 72.1 µM | 
CS(=O)(=O)N1CCC(Nc2ncc(Cl)c(Nc3ccc(Cl)cc3)n2)CC1 | > 200 µM | > 200 µM | > 200 µM | > 200 µM | 
COc1cccc(Nc2nc(NC3CCN(S(C)(=O)=O)CC3)ncc2Cl)c1 | > 200 µM | > 200 µM | > 200 µM | > 200 µM | 
COc1ccc(CCNc2nccc(NC3CCN(S(C)(=O)=O)CC3)n2)cc1 | 20 µM | 21.4 µM | 15.8 µM | 32.8 µM | 
CS(=O)(=O)N1CCC(Nc2ncc(Cl)c(NCc3ccccc3)n2)CC1 | > 200 µM | 46.8 µM | 11.7 µM | 32.4 µM | 
COc1cccc(Nc2ccnc(NC3CCN(S(C)(=O)=O)CC3)n2)c1 | 86.6 µM | > 200 µM | 29.4 µM | 77.8 µM | 
COc1ccc(Nc2nccc(NC3CCN(S(C)(=O)=O)CC3)n2)cc1 | 86.2 µM | 91.7 µM | 57.7 µM | > 200 µM | 
COc1cccc(Nc2ccnc(N3CCN(C)CC3)n2)c1 | > 200 µM | > 200 µM | > 200 µM | > 200 µM | 
COc1ccc(CNc2nccc(NC3CCN(S(C)(=O)=O)CC3)n2)cc1 | 20.2 µM | 12.8 µM | 7.46 µM | 16.2 µM | Activity [5]: 1.09%; Activity [6]: 1.03%; Activity [7]: 1.26%; Activity [8]: 33.09%; Activity [9]: 32.55%; Activity [10]: 31.01%; Activity [11]: 32.03%; Activity [12]: 29.91%; Activity [13]: 26.78%; Activity [14]: 33.79%; Activity [15]: 36.51%; Activity [16]: 40.95%; Activity [17]: Dose-dependent effect; Ratio IC50 [18]: 2; Ratio IC50 [19]: 2
CN1CCN(c2nccc(NCc3ccccc3)n2)CC1 | > 200 µM | > 200 µM | > 200 µM | > 200 µM | 
CS(=O)(=O)N1CCC(Nc2nccc(Nc3ccc(Cl)cc3)n2)CC1 | 78.6 µM | > 200 µM | > 200 µM | > 200 µM | 
